“Also recorded” adds a separate entry of the source.
Key:
[1] = tested on: relapsed/refractory acute lymphoblastic leukemia; assay: Phase I/II study: response and survival with everolimus plus HyperCVAD; format: in vivo, human
[2] = tested on: pS6RP, p4EBP1 (Thr37/46), pAkt (Ser473); format: in vivo, human; settings: 5 of 8 tested samples; 24 h after first dose; both 5 mg and 10 mg dose levels
[3] = tested on: mTOR targets (S6RP pS235-S236, S6RP pS240-S244, 4EBP1) and Akt; assay: Reverse phase protein array; format: in vivo, human
Procedure, shortened: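 Peripheral blood proteins from 10 patients (3 on 5 mg/day, 7 on 10 mg/day everolimus) were lysed as for western blots, taken before (C1D0) and 24 h after (C1D1) the first dose. The reverse phase protein array probed mTOR pS2448, p70S6K pT389, S6RP pS235-S236 and pS240-S244, 4EBP1 pS65 and pT37-T46, and Akt pS473 and pT308. Phospho/total ratios were compared between days 0 and 1.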

[4] = Everolimus whole blood pharmacokinetics; format: in vivo, human
Procedure, shortened: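 Patients with relapsed/refractory ALL took oral everolimus (5 or 10 mg/day, continuous from Cycle 1 Day 0) with HyperCVAD. Whole blood was collected in EDTA tubes 1, 2, 5, 8 and 24 h post-dose on Days 1 and 15 of Cycles 1 and 2 and held at 4°C. Drug levels were measured by validated HPLC-MS/MS with sirolimus internal standard. Cmax, Tmax, t1/2, Ke, CL, AUC0-∞ and V came from non-compartmental analysis.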

[5] = tested on: mTOR-sensitive, inflammation-associated and miR-21 target gene sets; format: in vivo, human
Procedure, shortened: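 Peripheral blood was sampled from 5 patients before (C1D0) and 24 h after (C1D1) the first oral everolimus dose. RNA was TRIzol-extracted, isopropanol-precipitated and 70% ethanol-washed, accepted at integrity number >7, and amplified/biotinylated via oligo(dT) reverse transcription and T7 transcription with biotin-UTP. It was hybridised to HumanHT-12 v4 bead chips and analysed by gene set enrichment analysis.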

[6] = tested on: patients with relapsed/refractory acute lymphoblastic leukemia
[7] = tested on: patients with relapsed or refractory hematologic malignancies; settings: phase I study at UT/MDACC; cited from earlier work
[8] = 1 of 24 patients, everolimus with HyperCVAD
[9] = all 24 patients, everolimus with HyperCVAD
[10] = patients in first salvage, everolimus with HyperCVAD
[11] = patients in second salvage and beyond, everolimus with HyperCVAD

CO[C@H]1C[C@@H]2CC[C@@H](C)[C@@](O)(O2)C(=O)C(=O)N2CCCC[C@H]2C(=O)O[C@H]([C@H](C)C[C@@H]2CC[C@@H](OCCO)[C@H](OC)C2)CC(=O)[C@H](C)/C=C(\C)[C@@H](O)[C@@H](OC)C(=O)[C@H](C)C[C@H](C)/C=C/C=C/C=C/1C [everolimus]
CR without platelet recovery (CRp) [1, 8]: 4% | CR without recovery of counts (CRi) [1, 8]: 4% | partial response (PR) ([1]; 2 of 24 patients, everolimus with HyperCVAD): 8% | response in T-ALL patients ([1]; 5 of 10 heavily pretreated T-ALL patients, everolimus with HyperCVAD): 50% | response in B-ALL patients ([1]; 5 of 13 patients (all CR), everolimus with HyperCVAD): 39% | complete remission (CR) ([1]; 6 of 24 patients, everolimus with HyperCVAD): 25% | response (CR/CRp) in first salvage ([1]; 7 of 11 patients, everolimus with HyperCVAD): 64% | responses beyond second salvage ([1]; 10 patients, everolimus with HyperCVAD): no responses | median OS ([1]; B-ALL patients, everolimus with HyperCVAD): 23 weeks | median OS ([1]; T-ALL patients, everolimus with HyperCVAD): 23 weeks | overall response rate (CR+CRp+CRi) [1, 9]: 33% | response noted (including PR) [1, 9]: 41% | no detectable MRD at response (multiparametric flow cytometry) ([1]; among patients who achieved CR/CRp/CRi): 5 of the 8 | CRi in second salvage ([1]; everolimus with HyperCVAD): 1 of 3 | median EFS [1, 10]: 22 weeks | median OS [1, 10]: 29 weeks | median EFS [1, 11]: 7 weeks | median OS [1, 11]: 15 weeks | complete cytogenetic response ([1]; responders with abnormal cytogenetics at diagnosis): 3 patients | samples with reduced phosphorylation of S6RP (western blot) [2]: 62% | phosphorylation of S6RP pS235-S236 (RPPA) ([3]; 10 patients, 1-sided paired t-test P=0.007): inhibited phosphorylation | phosphorylation of S6RP pS240-S244 (RPPA) ([3]; 10 patients, 1-sided paired t-test P=0.01): inhibited phosphorylation | phosphorylation of 4EBP1, Akt, or other proteins ([3]; 24 h after first dose): No significant decreases; also recorded: No statistically significant differences | phosphorylation of S6RP at pS235-S236 and pS240-S244 sites ([3]; everolimus 5 mg/day, RPPA and western blot): sufficiently blocked | degree of inhibition of proteins or phosphorylated forms, 5 mg/day vs 10 mg/day ([3]; including Akt targets cyclin D1, FOXO3A, PRAS40 and Mcl-1): did not differ | patients with elevation of PTEN levels by RPPA ([3]; of 10 patients with serial analysis): Five | AUC and Cmax at steady state (C1D15 and C2D0) versus literature ([4]; 10-mg/day dose): higher than in previous published studies | trough levels of everolimus, association ([4]; in vivo): not associated with response or toxicity | AUC and Cmax between everolimus 5 mg/day and 10 mg/day ([4]; whole blood): dose-proportional | expression of mTOR-sensitive genes induced by overexpression of Akt (GSEA) ([5]; 5 patients, C1D0 vs C1D1): significantly reduced | inflammation-associated genes (TNF, EGF, IL-6 induced) (GSEA) ([5]; 5 patients, C1D0 vs C1D1): similarly reduced | target genes of miR-21 (GSEA) ([5]; 5 patients, C1D0 vs C1D1): increased | patient samples with increased PTEN expression (microarray) ([5]; P=0.016): 4 of the 5 | Cardiac: Pericardial effusion, G1/2 ([6]; human, in vivo): 0 N (%) | Cardiac: Pericardial effusion, G3/4 ([6]; human, in vivo): 2 (8) N (%) | Cardiac: Tachycardia, G1/2 ([6]; human, in vivo): 3 (13) N (%) | Cardiac: Tachycardia, G3/4 ([6]; human, in vivo): 1 (4) N (%) | Constitutional: Fatigue, G1/2 ([6]; human, in vivo): 13 (54) N (%) | Constitutional: Fatigue, G3/4 ([6]; human, in vivo): 0 N (%) | Constitutional: Headache, G1/2 ([6]; human, in vivo): 6 (25) N (%) | Constitutional: Headache, G3/4 ([6]; human, in vivo): 4 (17) N (%) | Gastrointestinal: Diarrhea, G1/2 ([6]; human, in vivo): 8 (33) N (%) | Gastrointestinal: Diarrhea, G3/4 ([6]; human, in vivo): 2 (8) N (%) | Gastrointestinal: Nausea, G1/2 ([6]; human, in vivo): 9 (38) N (%) | Gastrointestinal: Nausea, G3/4 ([6]; human, in vivo): 0 N (%) | Infection (one or more), G1/2 ([6]; human, in vivo): 0 N (%) | Infection (one or more), G3/4 ([6]; human, in vivo): 23 (96) N (%) | Metabolic: ALT/AST, G1/2 ([6]; human, in vivo): 14 (58) N (%) | Metabolic: ALT/AST, G3/4 ([6]; human, in vivo): 7 (29) N (%) | Metabolic: Bilirubin, G1/2 ([6]; human, in vivo): 14 (58) N (%) | Metabolic: Bilirubin, G3/4 ([6]; human, in vivo): 2 (8) N (%) | Metabolic: Hyperglycemia, G1/2 ([6]; human, in vivo): 7 (29) N (%) | Metabolic: Hyperglycemia, G3/4 ([6]; human, in vivo): 12 (50) N (%) | Mucositis/stomatitis, G1/2 ([6]; human, in vivo): 10 (42) N (%) | Mucositis/stomatitis, G3/4 ([6]; human, in vivo): 3 (13) N (%) | Pulmonary: Dyspnea, G1/2 ([6]; human, in vivo): 1 (4) N (%) | Pulmonary: Dyspnea, G3/4 ([6]; human, in vivo): 1 (4) N (%) | Pulmonary: Pleural effusions, G1/2 ([6]; human, in vivo): 1 (10) N (%) | Pulmonary: Pleural effusions, G3/4 ([6]; human, in vivo): 2 (8) N (%) | Renal: Renal insufficiency, G1/2 ([6]; human, in vivo): 0 N (%) | Renal: Renal insufficiency, G3/4 ([6]; human, in vivo): 4 (17) N (%) | Renal: Urinary retention, G1/2 ([6]; human, in vivo): 1 (4) N (%) | Renal: Urinary retention, G3/4 ([6]; human, in vivo): 0 N (%) | incidence of grade 3/4 hyperglycemia ([6]; human, in vivo): 50% | myelosuppression and neutropenia ([6]; human, in vivo): occurred in all 24 patients | maximum tolerated dose (MTD) of everolimus ([6]; in combination with HyperCVAD, 3+3 design): 5 mg/day | DLT at dose level 0 ([6]; in vivo): no documented first or second cycle DLT | pneumonitis ([6]; in vivo): No documented cases | tolerability of single-agent everolimus [7]: well tolerated at a dose of 10 mg daily
